Experimental data from ChEMBL document CHEMBL4689842, “EUbOPEN Chemogenomics Library wave 1” (2021).

Test system: Fibroblast
Assay: Multiplex assay against human fibroblast
Format: toxicity, cell-based
Procedure, shortened: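 Hoechst33342, BioTracker Green Microtubule Cytoskeleton Dye, MitoTracker Red and Annexin V Alexa Fluor 680 were added to live cells at seeding, and imaging on a CQ1 microscope at 37°C and 5% CO2 followed compound addition. Gating by CellPathfinder machine learning separated cells into Hoechst high-intensity objects or normal cells, then normal cells into healthy, pyknosed or fragmented nuclei, then pyknosed cells into mitotic or apoptotic. Per cents of healthy-nucleus cells are reported for the tubulin, mitochondrial-mass and membrane-permeability phenotypes.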

[1] = 12 h, 1 µM, compound concentration 1 uM, replicate 1
[2] = 12 h, 1 µM, compound concentration 1 uM, replicate 2
[3] = 12 h, 10 µM, compound concentration 10 uM, replicate 1
[4] = 12 h, 10 µM, compound concentration 10 uM, replicate 2
[5] = 24 h, 1 µM, compound concentration 1 uM, replicate 1
[6] = 24 h, 1 µM, compound concentration 1 uM, replicate 2
[7] = 24 h, 10 µM, compound concentration 10 uM, replicate 1
[8] = 24 h, 10 µM, compound concentration 10 uM, replicate 2
[9] = 48 h, 1 µM, compound concentration 1 uM, replicate 1
[10] = 48 h, 1 µM, compound concentration 1 uM, replicate 2
[11] = 48 h, 10 µM, compound concentration 10 uM, replicate 1
[12] = 48 h, 10 µM, compound concentration 10 uM, replicate 2

## CN1CCN(c2ccc(OC(F)(F)F)c(Nc3ncc4c(n3)-c3c(c(C(N)=O)nn3CCO)CC4)c2)CC1 [ONVANSERTIB]
[1]
  Population Apoptotic (%): 63%
  Population Fragmented Nuclei (%): 23%
  Population Healthy Nuclei (%): 35%
  Population Hoechst High Intensity Objects (%): 19%
  Population Membrane Permeable-Phenotype (%): 29%
  Population Mitochondria Different-Phenotype (%): 10%
  Population Mitotic Cells (%): 36%
  Population Normal (%): 80%
  Population Pyknosed Nuclei (%): 40%
  Population Tubulin-Different-Phenotype (%): 41%
  Total Cell Count: 168
[2]
  Population Apoptotic (%): 25%
  Population Fragmented Nuclei (%): 11%
  Population Healthy Nuclei (%): 80%
  Population Hoechst High Intensity Objects (%): 14%
  Population Membrane Permeable-Phenotype (%): 0%
  Population Mitochondria Different-Phenotype (%): 14%
  Population Mitotic Cells (%): 75%
  Population Normal (%): 85%
  Population Pyknosed Nuclei (%): 7%
  Population Tubulin-Different-Phenotype (%): 16%
  Total Cell Count: 66
[3]
  Population Apoptotic (%): 68%
  Population Fragmented Nuclei (%): 34%
  Population Healthy Nuclei (%): 36%
  Population Hoechst High Intensity Objects (%): 15%
  Population Membrane Permeable-Phenotype (%): 3%
  Population Mitochondria Different-Phenotype (%): 9%
  Population Mitotic Cells (%): 32%
  Population Normal (%): 84%
  Population Pyknosed Nuclei (%): 29%
  Population Tubulin-Different-Phenotype (%): 64%
[4]
  Population Apoptotic (%): 40%
  Population Fragmented Nuclei (%): 9%
  Population Healthy Nuclei (%): 78%
  Population Hoechst High Intensity Objects (%): 19%
  Population Membrane Permeable-Phenotype (%): 0%
  Population Mitochondria Different-Phenotype (%): 84%
  Population Mitotic Cells (%): 60%
  Population Normal (%): 80%
  Population Pyknosed Nuclei (%): 12%
  Population Tubulin-Different-Phenotype (%): 78%
  Total Cell Count: 61
[5]
  Population Apoptotic (%): 53%
  Population Fragmented Nuclei (%): 25%
  Population Healthy Nuclei (%): 41%
  Population Hoechst High Intensity Objects (%): 24%
  Population Membrane Permeable-Phenotype (%): 25%
  Population Mitochondria Different-Phenotype (%): 7%
  Population Mitotic Cells (%): 46%
  Population Normal (%): 75%
  Population Pyknosed Nuclei (%): 33%
  Population Tubulin-Different-Phenotype (%): 61%
  Total Cell Count: 165
[6]
  Population Apoptotic (%): 57%
  Population Fragmented Nuclei (%): 21%
  Population Healthy Nuclei (%): 65%
  Population Hoechst High Intensity Objects (%): 5%
  Population Membrane Permeable-Phenotype (%): 5%
  Population Mitochondria Different-Phenotype (%): 32%
  Population Mitotic Cells (%): 42%
  Population Normal (%): 94%
  Population Pyknosed Nuclei (%): 13%
  Population Tubulin-Different-Phenotype (%): 11%
  Total Cell Count: 73
[7]
  Population Apoptotic (%): 58%
  Population Fragmented Nuclei (%): 39%
  Population Healthy Nuclei (%): 37%
  Population Hoechst High Intensity Objects (%): 18%
  Population Membrane Permeable-Phenotype (%): 28%
  Population Mitochondria Different-Phenotype (%): 0%
  Population Mitotic Cells (%): 41%
  Population Normal (%): 81%
  Population Pyknosed Nuclei (%): 23%
  Population Tubulin-Different-Phenotype (%): 66%
  Total Cell Count: 127
[8]
  Population Apoptotic (%): 40%
  Population Fragmented Nuclei (%): 11%
  Population Healthy Nuclei (%): 77%
  Population Hoechst High Intensity Objects (%): 16%
  Population Membrane Permeable-Phenotype (%): 5%
  Population Mitochondria Different-Phenotype (%): 82%
  Population Mitotic Cells (%): 60%
  Population Normal (%): 83%
  Population Pyknosed Nuclei (%): 11%
  Population Tubulin-Different-Phenotype (%): 55%
  Total Cell Count: 55
[9]
  Population Apoptotic (%): 53%
  Population Fragmented Nuclei (%): 38%
  Population Healthy Nuclei (%): 37%
  Population Hoechst High Intensity Objects (%): 21%
  Population Membrane Permeable-Phenotype (%): 25%
  Population Mitochondria Different-Phenotype (%): 6%
  Population Mitotic Cells (%): 46%
  Population Normal (%): 78%
  Population Pyknosed Nuclei (%): 24%
  Population Tubulin-Different-Phenotype (%): 65%
  Total Cell Count: 146
[10]
  Population Apoptotic (%): 40%
  Population Fragmented Nuclei (%): 25%
  Population Healthy Nuclei (%): 68%
  Population Hoechst High Intensity Objects (%): 17%
  Population Membrane Permeable-Phenotype (%): 13%
  Population Mitochondria Different-Phenotype (%): 1%
  Population Mitotic Cells (%): 60%
  Population Normal (%): 82%
  Population Pyknosed Nuclei (%): 5%
  Population Tubulin-Different-Phenotype (%): 23%
[11]
  Population Apoptotic (%): 50%
  Population Fragmented Nuclei (%): 46%
  Population Healthy Nuclei (%): 40%
  Population Hoechst High Intensity Objects (%): 23%
  Population Membrane Permeable-Phenotype (%): 19%
  Population Mitochondria Different-Phenotype (%): 9%
  Population Mitotic Cells (%): 50%
  Population Normal (%): 76%
  Population Pyknosed Nuclei (%): 13%
  Population Tubulin-Different-Phenotype (%): 69%
  Total Cell Count: 136
[12]
  Population Fragmented Nuclei (%): 37%
  Population Healthy Nuclei (%): 58%
  Population Hoechst High Intensity Objects (%): 20%
  Population Membrane Permeable-Phenotype (%): 7%
  Population Mitochondria Different-Phenotype (%): 4%
  Population Normal (%): 79%
  Population Pyknosed Nuclei (%): 4%
  Population Tubulin-Different-Phenotype (%): 73%
  Total Cell Count: 241
